Results as given in ChEMBL document CHEMBL3351780, “Novel hybrids of metronidazole and quinolones: synthesis, bioactive evaluation, cytotoxicity, preliminary antimicrobial mechanism and effect of metal ions on their transportation by human serum albumin” (Eur J Med Chem, 2014).
Values after ≈ are worked out from the molar mass of the structure shown.

Experiments:
Streptococcus pneumoniae = assay: Antibacterial activity against Streptococcus pneumoniae by two-fold serial dilution method; type: functional
In short: (§1)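 Standard two-fold serial dilution in 96-well microtest plates following NCCLS. Top dilutions printed as 32, 16, 8, 4, 2, 1, 0.5 ug/mL. Wells inoculated and held at 37 °C for 24 h. Growth judged visually and by spectrophotometer, in triplicate. MIC is the lowest concentration giving complete growth inhibition.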

Micrococcus luteus = assay: Antibacterial activity against Micrococcus luteus by two-fold serial dilution method; type: functional; in short: as §1
Staphylococcus aureus [1] = assay: Antibacterial activity against methicillin-resistant Staphylococcus aureus N315 by two-fold serial dilution method; type: functional
In short: (§2)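 MIC read as the lowest concentration giving complete growth inhibition. Two-fold serial dilutions were made in 96-well plates following NCCLS, giving a series down to 0.5 µg/mL (…32, 16, 8, 4, 2, 1, 0.5). Plates were inoculated and incubated at 37 °C for 24 h. A DMSO-with-inoculum control without drug was included. Growth was monitored visually and spectrophotometrically, in triplicate.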

Staphylococcus aureus [2] = assay: Antibacterial activity against Staphylococcus aureus ATCC 25923 by two-fold serial dilution method; type: functional; in short: as §1
Bacillus spizizenii = assay: Antibacterial activity against Bacillus subtilis ATCC 6633 by two-fold serial dilution method; type: functional; in short: as §1
Pseudomonas aeruginosa = assay: Antibacterial activity against Pseudomonas aeruginosa by two-fold serial dilution method; type: functional; in short: as §1
Escherichia coli = assay: Antibacterial activity against Escherichia coli DH52 by two-fold serial dilution method; type: functional; in short: as §1
Shigella dysenteriae = assay: Antibacterial activity against Shigella dysenteriae by two-fold serial dilution method; type: functional; in short: as §2
[3] = Antibacterial activity against Eberthella typhosa by two-fold serial dilution method; type: functional; in short: as §2
Cyberlindnera jadinii = assay: Antifungal activity against Candida utilis after 24 hrs by microbroth dilution method; type: functional; conditions: Williopsis jadinii
In short: (§3)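 Spore suspension prepared in sterile distilled water from one-day-old cultures on Sabouraud agar, final 1-5 x 10^3 spores/mL. Compounds were serially diluted in RPMI 1640 to give eleven dilutions. Incubation at 35 °C for 24 h. Growth read visually and spectrophotometrically, in triplicate. MIC is the lowest concentration with complete inhibition.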

Saccharomyces cerevisiae = assay: Antifungal activity against Saccharomyces cerevisiae after 24 hrs by microbroth dilution method; type: functional; in short: as §3
Candida albicans = assay: Antifungal activity against Candida albicans ATCC 76615 after 24 hrs by microbroth dilution method; type: functional; conditions: ATCC 76615, 24 h; in short: as §3
Pichia norvegensis = assay: Antifungal activity against Candida mycoderma after 24 hrs by microbroth dilution method; type: functional
[4] = Dissociation constant, pKa of the compound by UV-spectroscopy; type: physicochemical
In short: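 DMSO stock at 4.0 × 10^-3 mol/L added to 2 mL of buffer, then shaken 10 min at room temperature. Buffers were acetate (pH 4.0–5.0), MES (5.5–6.5), HEPES (7.0–8.0) and CHES (8.5–9.4), each from 500 mM stocks. Scans ran 210–400 nm and were normalized. Absolute differences from the acid spectrum were summed at 244 and 308 nm, plotted against pH and fitted to obtain pKa.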

[5] = Octanol-water partition co-efficient, log P of the compound by shake flask method; type: physicochemical
[6] = Aqueous solubility of the compound by UV-spectrophotometry; type: physicochemical

Structure (SMILES)	MIC (Streptococcus pneumoniae) [µg/mL]	MIC (Micrococcus luteus) [µg/mL]	MIC (Staphylococcus aureus [1]) [µg/mL]	MIC (Staphylococcus aureus [2]) [µg/mL]	MIC (Bacillus spizizenii) [µg/mL]	MIC (Pseudomonas aeruginosa) [µg/mL]	MIC (Escherichia coli) [µg/mL]	MIC (Shigella dysenteriae) [µg/mL]	MIC [3] [µg/mL]	MIC (Cyberlindnera jadinii) [µg/mL]	MIC (Saccharomyces cerevisiae) [µg/mL]	MIC (Candida albicans) [µg/mL]	MIC (Pichia norvegensis) [µg/mL]	pKa [4]	logP [5]	solubility [6] [µg/mL]
COc1ccc2c(c1)c(=O)c(C(=O)O)cn2CC(O)Cn1cnc([N+](=O)[O-])c1 (stereo not given)	64 (≈ 165 µM)	256 (≈ 659 µM)	16 (≈ 41.2 µM)	64 (≈ 165 µM)	16 (≈ 41.2 µM)	128 (≈ 330 µM)	64 (≈ 165 µM)	16 (≈ 41.2 µM)	32 (≈ 82.4 µM)	128 (≈ 330 µM)	512 (≈ 1320 µM)	128 (≈ 330 µM)	128 (≈ 330 µM)	–	–	–
Cc1ncc([N+](=O)[O-])n1CC(O)Cn1cc(C(=O)O)c(=O)c2cc(F)cc(F)c21 (stereo not given)	16 (≈ 39.2 µM)	2 (≈ 4.9 µM)	2 (≈ 4.9 µM)	16 (≈ 39.2 µM)	4 (≈ 9.8 µM)	2 (≈ 4.9 µM)	4 (≈ 9.8 µM)	4 (≈ 9.8 µM)	16 (≈ 39.2 µM)	512 (≈ 1250 µM)	64 (≈ 157 µM)	32 (≈ 78.4 µM)	128 (≈ 313 µM)	5.33	-0.21	570 (≈ 1400 µM)
Cc1ncc([N+](=O)[O-])n1CC(O)Cn1cc(C(=O)O)c(=O)c2cc(F)ccc21 (stereo not given)	8 (≈ 20.5 µM)	2 (≈ 5.12 µM)	2 (≈ 5.12 µM)	8 (≈ 20.5 µM)	16 (≈ 41 µM)	4 (≈ 10.2 µM)	8 (≈ 20.5 µM)	1 (≈ 2.56 µM)	32 (≈ 82 µM)	512 (≈ 1310 µM)	64 (≈ 164 µM)	128 (≈ 328 µM)	256 (≈ 656 µM)	5.18	-0.13	380 (≈ 974 µM)
CCOC(=O)c1cn(CC2CO2)c2ccc(OC)cc2c1=O (racemic)	–	128 (≈ 422 µM)	64 (≈ 211 µM)	32 (≈ 106 µM)	16 (≈ 52.8 µM)	32 (≈ 106 µM)	16 (≈ 52.8 µM)	64 (≈ 211 µM)	1 (≈ 3.3 µM)	512 (≈ 1690 µM)	4 (≈ 13.2 µM)	64 (≈ 211 µM)	32 (≈ 106 µM)	–	–	–
CCOC(=O)c1cn(CC(O)Cn2c([N+](=O)[O-])cnc2C)c2cc(C(F)(F)F)ccc2c1=O (racemic)	–	4 (≈ 8.54 µM)	8 (≈ 17.1 µM)	4 (≈ 8.54 µM)	16 (≈ 34.2 µM)	8 (≈ 17.1 µM)	2 (≈ 4.27 µM)	2 (≈ 4.27 µM)	4 (≈ 8.54 µM)	128 (≈ 273 µM)	8 (≈ 17.1 µM)	8 (≈ 17.1 µM)	32 (≈ 68.3 µM)	–	–	–
CCOC(=O)c1cn(CC(O)Cn2c([N+](=O)[O-])cnc2C)c2c(F)cc(F)cc2c1=O (racemic)	–	4 (≈ 9.17 µM)	16 (≈ 36.7 µM)	8 (≈ 18.3 µM)	32 (≈ 73.3 µM)	4 (≈ 9.17 µM)	4 (≈ 9.17 µM)	16 (≈ 36.7 µM)	4 (≈ 9.17 µM)	64 (≈ 147 µM)	64 (≈ 147 µM)	128 (≈ 293 µM)	64 (≈ 147 µM)	–	–	–
CCOC(=O)c1cn(CC(O)Cn2cnc([N+](=O)[O-])c2)c2ccc(C)cc2c1=O (racemic)	–	8 (≈ 20 µM)	16 (≈ 40 µM)	16 (≈ 40 µM)	8 (≈ 20 µM)	4 (≈ 9.99 µM)	8 (≈ 20 µM)	8 (≈ 20 µM)	4 (≈ 9.99 µM)	8 (≈ 20 µM)	8 (≈ 20 µM)	2 (≈ 5 µM)	128 (≈ 320 µM)	–	–	–
CCOC(=O)c1cn(CC(O)Cn2cnc([N+](=O)[O-])c2)c2cc(C(F)(F)F)ccc2c1=O (racemic)	–	8 (≈ 17.6 µM)	4 (≈ 8.8 µM)	8 (≈ 17.6 µM)	4 (≈ 8.8 µM)	64 (≈ 141 µM)	128 (≈ 282 µM)	16 (≈ 35.2 µM)	64 (≈ 141 µM)	16 (≈ 35.2 µM)	16 (≈ 35.2 µM)	16 (≈ 35.2 µM)	32 (≈ 70.4 µM)	–	–	–
CCOC(=O)c1cn(CC(O)Cn2cnc([N+](=O)[O-])c2)c2c(F)cccc2c1=O (racemic)	–	64 (≈ 158 µM)	8 (≈ 19.8 µM)	256 (≈ 633 µM)	32 (≈ 79.1 µM)	32 (≈ 79.1 µM)	32 (≈ 79.1 µM)	16 (≈ 39.6 µM)	32 (≈ 79.1 µM)	16 (≈ 39.6 µM)	256 (≈ 633 µM)	128 (≈ 317 µM)	256 (≈ 633 µM)	–	–	–
O=C(O)c1cn(CC(O)Cn2cnc([N+](=O)[O-])c2)c2cc(C(F)(F)F)ccc2c1=O (stereo not given)	16 (≈ 37.5 µM)	8 (≈ 18.8 µM)	4 (≈ 9.38 µM)	4 (≈ 9.38 µM)	4 (≈ 9.38 µM)	8 (≈ 18.8 µM)	2 (≈ 4.69 µM)	4 (≈ 9.38 µM)	4 (≈ 9.38 µM)	128 (≈ 300 µM)	32 (≈ 75.1 µM)	128 (≈ 300 µM)	128 (≈ 300 µM)	–	–	–
